Assay outcomes: PubChem BioAssay, several laboratories
Mcl1 Bid PPI: disrupts binding of human Mcl-1 to Bid peptide; inhibition, % at 21.7 µM; hit rate 0.97% among 220,000; TR-FRET Mcl-1/Bid-Dy647 peptide binding, 1536-well; Q07820; AID 1021;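 active = compounds that cut the binding signal by more than half at the single screening dose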;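 also: His-tagged Mcl-1 with europium anti-His antibody binding Bid BH3 peptide; 0% = Mcl-1 plus peptide wells and 100% = peptide-only wells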
Target sequence (Q07820 whole entry, looked up): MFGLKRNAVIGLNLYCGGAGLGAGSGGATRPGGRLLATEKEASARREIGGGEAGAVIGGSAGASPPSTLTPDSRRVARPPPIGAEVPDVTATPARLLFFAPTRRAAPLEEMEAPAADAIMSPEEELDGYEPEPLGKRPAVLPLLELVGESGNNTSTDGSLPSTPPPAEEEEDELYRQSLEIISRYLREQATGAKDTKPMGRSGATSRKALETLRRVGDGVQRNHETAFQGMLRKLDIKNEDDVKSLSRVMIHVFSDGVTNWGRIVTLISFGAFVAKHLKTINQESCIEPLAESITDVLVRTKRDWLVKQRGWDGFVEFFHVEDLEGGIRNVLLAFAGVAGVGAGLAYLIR
RBBP9 inh: inhibitors of human serine hydrolase RBBP9; O75884; recombinant RBBP9, FP-Rh probe fluorescence polarization; hit rate 0.2% among 220,000; inhibition, % at 7.94 µM; AID 1515;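 active = inhibition above the campaign mean of all tested compounds plus 3 SD, cut at about 14% in these data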;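 also: plate controls were DMSO wells with RBBP9 for no effect and wells lacking RBBP9 protein for full effect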
Target sequence (O75884 whole entry, looked up): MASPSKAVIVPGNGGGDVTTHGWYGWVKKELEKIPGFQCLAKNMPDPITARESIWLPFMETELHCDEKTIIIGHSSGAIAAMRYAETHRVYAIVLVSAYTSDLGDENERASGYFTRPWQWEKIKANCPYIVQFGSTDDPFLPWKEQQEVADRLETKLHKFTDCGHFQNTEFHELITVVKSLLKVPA
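System: RBBP9 protein / Buffer or medium: Tris/NaCl buffer pH 8.0 with 0.1% Pluronic / Probe or stimulus: Serine-hydrolase probe FP-Rh, 375 nM pre-mixing / Dosing: 7.94 µM single dose, 0.794% DMSO / Times: enzyme-compound preincubation 30 min, then probe labeling 45 min, 25 °C / Technique: fluorescence polarization (mP), excitation 525 nm, emission 598 nm / Replication: singlicate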
Bim-Mcl-1: human Bim-Mcl-1 interaction inhibition; Q07820; Bead-based flow cytometry, Bim peptide-Mcl-1 binding; inhibition, % at 10 µM; hit rate 0.1% among 190,000; in the data active = inhibition above about 40%;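 also: 0% = no compound tracer wells and 100% = peptide blocker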
EBV gp42 block: EBV gp42 inhibition | Q1HVG2 | Fluorescence polarization binding assay, mP read-out | inhibition, % (tested at 21.74 µM) | hit rate 0.42% among 220,000 | AID 1085; in the data active = inhibition above about 50%
Mcl1-Noxa inh: disrupts binding of human Mcl-1 to Noxa peptide. TR-FRET Mcl-1/Noxa peptide binding, 2 h. AID 1022. Q07820. hit rate 1.5% among 220,000. inhibition, % at 21.7 µM;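 active = compounds that cut the protein-peptide binding signal by more than 50% relative to plate controls in a single-dose test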;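 also: His-tagged Mcl-1 with rhodamine Noxa BH3 peptide and terbium anti-His antibody; 0% = Mcl-1 plus Noxa peptide wells and 100% = peptide-only wells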
MCL1 BIM primary: inhibitors of human MCL1 binding to BIM-BH3 peptide; GST-MCL1 / FITC-Bim-BH3 fluorescence polarization; inhibition, % at 10.9 µM; hit rate 0.68% among 320,000; AID 2057;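 active = inhibition above the mean inhibition of all tested compounds plus 3 SD, set per campaign, cut at about 40% in these data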;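 also: 0% = DMSO wells and 100% = unlabeled Bim-BH3 peptide control; higher means more loss of mP so more displacement of Bim peptide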
Active calls of the source: *; . = no result given; + = active, no number. Sampled rows, rich in hits. Any-hit rate of the full collection: about 2.2%.

SMILES	Mcl1 Bid PPI	RBBP9 inh	Bim-Mcl-1	EBV gp42 block	Mcl1-Noxa inh	MCL1 BIM primary
COC(=O)C1=CN(CC2CCCO2)C=C(C(=O)OC)C1c1ccsc1 (configuration not stated)	95.5*	-8.3	0.0	-7.2	0.4	5.0
CCN(CC)C(=O)c1c[nH]c2ccc(S(=O)(=O)Nc3cc(C)cc(C)c3)cc2c1=O	54.6*	2.5	-2.0	-15.7	23.5	6.9
CN(NC(=O)/C=C/C(=O)O)c1ncc(C(F)(F)F)cc1Cl	-1.9	1.5	0.0	-10.6	21.1	9.9
O=C1CC(=O)c2c1cccc2[N+](=O)[O-]	12.0	14.1	.	-1.8	101.0*	.
Cc1cc(NC(=O)CSc2nnc3c(C)cc4ccccc4n23)no1	-20.9	-9.9	0.0	-8.2	2.4	-3.6
CCCCc1ccc(NC(=O)C(=O)NCCN2CCN(C(=O)c3ccc([N+](=O)[O-])cc3)CC2)cc1	.	.	.	.	.	7.8
CC(c1ccccn1)N(C)C(=O)c1ccc2nc(Cc3ccccc3F)oc2c1 (configuration not stated)	.	.	.	.	.	11.1
CCC1=NN2C(=N)/C(=C\c3cccn3-c3cccc(Cl)c3)C(=O)N=C2S1	-65.3	1.4	0.0	5.2	41.2	-6.1
COc1cc(NCCC(=O)c2cccs2)c(OC)cc1Cl	-28.4	-0.3	-1.0	-11.0	86.4*	1.7
COc1cc(C2CC(=O)C3=C(C2)Nc2ncnn2C3c2cccs2)cc(OC)c1OC (configuration not stated)	-13.5	-4.5	.	0.6	-17.4	0.9
CCC1=NN2C(=N)/C(=C\c3cccn3-c3ccc(Br)cc3)C(=O)N=C2S1	41.0	-3.1	2.0	58.6*	46.5	.
Cc1cc(C)nc(N/C(=N\S(=O)(=O)Cc2ccccc2)Nc2ccccc2Br)n1	4.5	5.5	-2.0	2.3	29.4	1.4
COc1ccc(C2C=C(c3cccs3)Nc3nc(CCCO)nn32)cc1 (configuration not stated)	-107.5	2.2	-2.0	151.0*	-12.5	+
COC(=O)C1=C(C)N(Cc2ccco2)C(=O)/C1=C\c1ccc(N(C)C)cc1	-66.4	-13.1	0.0	-34.9	53.7*	-6.5
Cc1cc(NC2C3CC4CC(C3)CC2C4)n2nnnc2n1 (configuration not stated)	75.7*	6.6	0.0	-19.9	27.4	2.1
CC(=O)Nc1nc2n(n1)C(c1ccc(F)cc1)C=C(c1ccccc1)N2 (configuration not stated)	-26.0	-8.3	-2.0	33.5	12.7	46.8*
Cn1nnnc1SCC(=O)Nc1ccccc1Br	.	.	.	.	.	3.3
CN(C)c1ccc(NS(=O)(=O)c2cc(Cl)ccc2Cl)cc1	-51.0	-5.5	-4.0	10.7	68.8*	20.4
O=c1cc(CSc2nc(NCc3ccccc3)c3ccccc3n2)nc2ccc(Cl)cn12	-27.0	-3.8	-6.0	-14.3	0.7	7.0
Cc1cccc(NC(=O)CSc2nnc(CNC(=O)c3ccco3)n2C)c1C	.	.	.	.	.	0.0
COC(=O)c1ccc2c(=O)n(CCCCCC(=O)NCc3ccccc3)c(=O)[nH]c2c1	18.4	-3.8	27.0	-19.6	8.1	-12.6
O=C(COC(=O)c1ccc([N+](=O)[O-])s1)Nc1ccc(Cl)cn1	11.7	1.2	-5.0	-6.3	15.5	15.8
O=C(Nc1nccs1)C1CC(=O)N(Cc2ccco2)C1 (configuration not stated)	88.2*	-6.6	-1.0	2.8	7.8	0.1
COc1ccc(CN(C)S(=O)(=O)c2nnc(NC(=O)c3cccc(F)c3)s2)cc1	.	.	.	.	.	2.7
O=C(O)C1CCCN1c1nc(-c2ccc(Cl)c(Cl)c2)cc(C(F)(F)F)n1 (configuration not stated)	.	.	.	.	.	8.8
SMILES	Mcl1 Bid PPI	RBBP9 inh	Bim-Mcl-1	EBV gp42 block	Mcl1-Noxa inh	MCL1 BIM primary
Nn1c(Cc2ccccc2F)nnc1SCC(=O)N1CC(=O)Nc2ccccc21	0.2	-5.7	0.0	60.0*	-11.3	-11.4
CCOc1ccccc1NC(=O)CN(c1ccc(OC)cc1)S(=O)(=O)c1c(C)[nH]c(=O)[nH]c1=O	.	.	.	.	.	5.5
Cc1nc2ccccc2c2oc(C(=O)NC3CC3)cc12	-2.2	1.9	4.0	0.5	3.1	2.1
CCn1cc(CN2CCC(n3nccc3NC(=O)CCc3ccccc3)CC2)cn1	.	.	.	.	.	10.2
COc1ccc(Cc2nc(-c3ccc(Br)cc3)no2)cc1	-5.7	-9.6	1.0	-7.9	57.7*	-4.6
O=C(NC1CCCCC1)C(c1cccs1)N(C(=O)C(F)(F)F)c1ccccc1 (configuration not stated)	9.0	0.3	-5.0	7.4	2.0	0.8
CC(C)[n+]1ccn(C2=C([O-])c3ccccc3C(=O)/C2=N\S(=O)(=O)c2ccccc2)c1	84.2*	-2.7	.	-2.7	-0.8	5.4
C/C(=N/OC(=O)c1c(-c2ccccc2Cl)noc1C)c1cnccn1	-13.6	-1.6	-1.0	-3.9	-1.9	-4.5
Cn1c(CNc2nc(-c3ccccc3)cs2)nnc1SCC(=O)N1CCc2ccccc21	-18.1	5.5	51.0*	-22.3	4.6	3.5
Cc1ccc(C(=O)Nc2c(-c3cccs3)c(=O)c3ccccc3n2C)cc1	66.3*	-6.6	1.0	-15.1	-0.1	-0.2
COc1cccc(CN(C)C(=O)c2ccc3nccnc3c2)c1	1.5	-5.7	-1.0	29.1	25.8	47.6*
c1cc2c(cc1C1CCCCC1)c1c3n2CCCNC3CCC1 (configuration not stated)	-4.3	-1.9	-2.0	0.8	32.4	6.6
COc1cc(NC(=O)c2cc(-c3ccco3)on2)cc(OC)c1OC	.	.	.	.	.	-1.8
Cc1csc(SCC(=O)Nc2ccccn2)n1	-23.4	1.9	-1.0	-15.6	-3.7	4.5
CC(=O)Nc1ccc2[nH]c3ccccc3c2c1	-27.5	-5.0	-1.0	4.6	-18.1	3.1
Cc1ccc(NC(C)C(=O)N/N=C/c2c[nH]c3ccccc23)cc1 (configuration not stated)	-8.9	-7.6	-3.0	-15.2	54.4*	9.6
CCOC(=O)c1c(NC(=O)c2cc(-c3ccc(O)cc3)on2)sc(C(C)=O)c1C	-15.7	5.2	-8.0	-15.0	83.7*	-2.3
CC(/C=C1\SC(=S)N(CCC(=O)Nc2ccc(O)cc2)C1=O)=C\c1ccccc1	.	.	.	.	.	-3.8
Cc1ccc(NC(=O)Cn2c(O)c(N=NC(=O)c3ccncc3)c3ccccc32)cc1	26.8	-4.8	-3.0	-23.7	39.4	3.6
COc1cc(/C=C/C(=O)c2ccc(NS(=O)(=O)c3ccc(C)cc3)cc2)cc(OC)c1O	4.1	2.8	4.0	-31.7	56.0*	1.8
Cc1ccccc1N(C)S(=O)(=O)c1ccc2[nH]cc(C(=O)NCC3CCCO3)c(=O)c2c1 (configuration not stated)	65.7*	-0.8	-1.0	-5.0	41.5	-6.5
OC(COCc1ccccc1)CN1CCN(Cc2ccc3c(c2)OCO3)CC1 (configuration not stated)	8.7	1.2	-1.0	-18.6	55.1*	-4.8
C(=N\N1CCOCC1)/c1nc(-c2ccccc2)n2ccccc12	-46.6	-2.9	0.0	61.8*	12.2	-3.3
